The subject of data set [1] is Rattus norvegicus. Put plainly: Prodrug conversion in Sprague-Dawley rat assessed as AUC (0 to 24 hrs) of 6-((3-Amino-6-fluoro-1H-indazol-5-yl)methyl)-4-fluoro-8-(2-oxo-1,2-dihydropyridin-3-yl)-6H-furo[2,3-e]indole-7-carboxylic acid level at 10 mg/kg, po. Conditions: in vivo; call rule not given here. Set-up: time < 24 hr, dose 10 mg/kg, route oral. It is filed as ADME, organism-based. An outline of the steps: (§1)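 Dimethylaminoethyl ester prodrugs were dosed orally to rats at 10 mg/kg in 0.4% methylcellulose.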

In the next data set the test system is Hepatitis C virus. Put plainly: Antiviral activity against HCV1b assessed as inhibition of viral replication. It is filed as functional, organism-based, Hepacivirus hominis. Particulars: genotype 1b. An outline of the steps:
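In the cell-based HCV replicon assay, viral RNA levels were measured. EC50 is the concentration giving a 50% reduction in replicon RNA.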

The test system of data set [2] is Cynomolgus monkey. The experiment in a line: Prodrug conversion in cynomolgus monkey assessed as AUC (0 to 24 hrs) of 6-((3-Amino-6-fluoro-1H-indazol-5-yl)methyl)-4-fluoro-8-(2-oxo-1,2-dihydropyridin-3-yl)-6H-furo[2,3-e]indole-7-carboxylic acid level at 3 mg/kg, po. It is filed as ADME, organism-based, Macaca fascicularis. Set-up: time < 24 hr, dose 3 mg/kg, route oral. Conditions: in vivo.

Data set [3] has as its system Rattus norvegicus. The experiment in a line: Prodrug conversion in Sprague-Dawley rat assessed as AUC (0 to 6 hrs) of parent compound level at 10 mg/kg, po. It is filed as ADME, organism-based. Set-up: time < 6 hr, dose 10 mg/kg, route oral. Particulars: in vivo. An outline of the steps:
(§2)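 Sprague Dawley rats received esters orally at 10 mg/kg in 0.4% methylcellulose, given as trifluoroacetate salts. Plasma levels of both the intact ester prodrug and the acid metabolite were measured. AUC was integrated over 0–6 h after dosing.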

The nature of data set [4]: AUC (0 to 6 hrs) in Sprague-Dawley rat at 10 mg/kg, po. It is filed as ADME, organism-based. Particulars: plasma. Set-up: time < 6 hr, dose 10 mg/kg, route oral. An outline of the steps: as §2
A short description of data set [5]: Inhibition of HCV1b NS5B polymerase. Set-up: species or system Hepatitis C virus subtype 1b.
Data set [6] concerns Liver microsome. Put plainly: Drug metabolism in human liver microsomes assessed as formation of 2-((R)-2-((S)-4-amino-4-carboxybutanamido)-3-(carboxymethylamino)-3-oxopropylthio)-6-(2,5-difluorobenzyl)-3-hydroxy-8-(2-oxo-1,2-dihydropyridin-3-yl)-3,6-dihydro-2H-furo[2,3-e]indole-7-carboxylic acid in presence of glutathione. It is filed as ADME.
For data set [7], the system named is Liver microsome. The experiment in a line: Drug metabolism in human liver microsomes assessed as formation of 3-(2,5-Difluoro-benzyl)-1-(2-oxo-1,2-dihydro-pyridin-3-yl)-5b,6a-dihydro-3H-6,7-dioxa-3-aza-cyclopropa[b]-as-indacene-2-carboxylic acid. It is filed as ADME.
In data set [8] the test system is Liver microsome. The experiment in a line: Drug metabolism in human liver microsomes assessed as formation of 6-(2,5-difluorobenzyl)-3-hydroxy-2-(methoxyamino)-8-(2-oxo-1,2-dihydropyridin-3-yl)-3,6-dihydro-2H-furo[2,3-e]indole-7-carboxylic acid in presence of NH2OCH3. The format is ADME.
The subject of data set [9] is Liver microsome. The experiment in a line: Drug metabolism in human liver microsomes assessed as formation of 8-(1H-pyrrol-2-yl)-6H-furo[2,3-e]indole-7-carboxylic acid. The format is ADME.
Data set [10] deals with Liver microsome. Put plainly: Drug metabolism in human liver microsomes assessed as formation of 6-(2,5-difluorobenzyl)-2,3-dihydroxy-8-(2-oxo-1,2-dihydropyridin-3-yl)-3,6-dihydro-2H-furo[2,3-e]indole-7-carboxylic acid in presence of water. The format is ADME.
Data set [11] has as its system Cynomolgus monkey. The experiment in a line: Prodrug conversion in cynomolgus monkey assessed as AUC (0 to 24 hrs) of 6-((2-Aminoquinolin-4-yl)methyl)-4-fluoro-8-(2-oxo-1,2-dihydropyridin-3-yl)-6H-furo[2,3-e]indole-7-carboxylic acid level at 3 mg/kg, po. The format is ADME, organism-based, Macaca fascicularis. Set-up: time < 24 hr, dose 3 mg/kg, route oral. Conditions: in vivo.

Data set [12] relates to Rattus norvegicus. Put plainly: Prodrug conversion in Sprague-Dawley rat assessed as AUC (0 to 24 hrs) of 6-((2-Aminoquinolin-4-yl)methyl)-4-fluoro-8-(2-oxo-1,2-dihydropyridin-3-yl)-6H-furo[2,3-e]indole-7-carboxylic acid level at 10 mg/kg, po. The format is ADME, organism-based. Set-up: time < 24 hr, dose 10 mg/kg, route oral. Conditions: in vivo. An outline of the steps: as §1

The subject of data set [13] is Cynomolgus monkey. Put plainly: Prodrug conversion in cynomolgus monkey assessed as AUC (0 to 24 hrs) of 4-Fluoro-6-((6-methyl-1H-indazol-5-yl)methyl)-8-(2-oxo-1,2-dihydropyridin-3-yl)-6H-furo[2,3-e]indole-7-carboxylic acid level at 3 mg/kg, po. The format is ADME, organism-based, Macaca fascicularis. Set-up: time < 24 hr, dose 3 mg/kg, route oral. Conditions: in vivo.

The subject of data set [14] is Rattus norvegicus. The experiment in a line: Prodrug conversion in Sprague-Dawley rat assessed as AUC (0 to 24 hrs) of 4-Fluoro-6-((6-methyl-1H-indazol-5-yl)methyl)-8-(2-oxo-1,2-dihydropyridin-3-yl)-6H-furo[2,3-e]indole-7-carboxylic acid level at 10 mg/kg, po. The format is ADME, organism-based. Set-up: time < 24 hr, dose 10 mg/kg, route oral. Particulars: in vivo. An outline of the steps:
as §1

A short description of data set [15]: Oral bioavailability in Sprague-Dawley rat at 3 mg/kg. It is filed as ADME, organism-based. Particulars: in vivo.
The next data set concerns Plasma. Put plainly: Metabolic stability in po dosed Sprague-Dawley rat plasma assessed as glutathione adduct formation. It is filed as ADME, organism-based. Conditions: in vivo. An outline of the steps: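 Plasma samples from the full rat PK study (oral, 3 mg/kg) were analysed for metabolites, including glutathione adducts.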
The test system of data set [16] is Rattus norvegicus. The experiment in a line: Prodrug conversion in Sprague-Dawley rat assessed as AUC (0 to 6 hrs) of 6-((6-Chloro-1H-benzo[d]imidazol-5-yl)methyl)-4-fluoro-8-(2-oxo-1,2-dihydropyridin-3-yl)-6H-furo[2,3-e]indole-7-carboxylic acid level at 10 mg/kg, po. It is filed as ADME, organism-based. Set-up: time < 6 hr, dose 10 mg/kg, route oral. Conditions: in vivo. An outline of the steps: as §2

pEC50, pIC50: −log10 of the molar value.

For `CN(C)CCOC(=O)c1c(-c2ccc[nH]c2=O)c2c3occc3c(F)cc2n1Cc1cc2c(N)n[nH]c2cc1F.O=C(O)C(F)(F)F`, the area under the curve (AUC) turned out to be 118 µM·h in the data set on Rattus norvegicus [1] and 4.2 µM·h in the data set on Cynomolgus monkey [2]. Also, in the data set with Hepatitis C virus, the pEC50 is 8.40.
With `CCOC(=O)c1c(-c2ccc[nH]c2=O)c2c3occc3c(F)cc2n1Cc1cc2[nH]cnc2cc1Cl`, the exposure (AUC) with Rattus norvegicus [3] turned out to be 0.1 µM·h.
In the case of `O=C(O)c1c(-c2ccc[nH]c2=O)c2c3occc3c(F)cc2n1Cc1cc2[nH]cnc2cc1F`, in the data set with Hepatitis C virus, the pEC50 is 8.15. The area under the curve AUC(0-t) at 6 h in data set [4] was found to be 7.7 µM·h. The negative logarithm of the IC50 (pIC50) in data set [5] was 8.52.
On to `O=C(O)c1c(-c2ccc[nH]c2=O)c2c3occc3ccc2n1Cc1cc(F)ccc1F`, for which the Drug metabolism result in the data set on Liver microsome [6], with Liver microsome [7], in the data set on Liver microsome [8], with Liver microsome [9] and in the data set with Liver microsome [10] was “Active” throughout. Also, the negative-log EC50 (pEC50) with Hepatitis C virus was 6.80. Also, in [5], the pIC50 was 7.51.
On to `CN(C)CCOC(=O)c1c(-c2ccc[nH]c2=O)c2c3occc3c(F)cc2n1Cc1cc(N)nc2ccccc12.O=C(O)C(F)(F)F`, for which, in the data set with Hepatitis C virus, the negative-log EC50 (pEC50) is 8.15. The area under the curve (AUC) was 17 µM·h in the data set on Cynomolgus monkey [11] and 651 µM·h in the data set on Rattus norvegicus [12].
For the molecule `O=C(O)c1c(-c2ccc[nH]c2=O)c2c3occc3cc(F)c2n1Cc1cc(F)ccc1F`, the pEC50 in the data set on Hepatitis C virus was 5.59. The same molecule had a pIC50 in [5] of 7.77.
With `Cc1cc2[nH]ncc2cc1Cn1c(C(=O)OCCN(C)C)c(-c2ccc[nH]c2=O)c2c3occc3c(F)cc21.O=C(O)C(F)(F)F`, the AUC in the data set on Cynomolgus monkey [13] stood at 10.7 µM·h; with Rattus norvegicus [14], 79 µM·h. Moreover, in the data set on Hepatitis C virus, the pEC50 is 8.70.
For `O=C(O)c1c(-c2ccc[nH]c2=O)c2c3occc3c(F)cc2n1Cc1cc2cn[nH]c2cc1Cl`, the pEC50 with Hepatitis C virus was 8.30. This molecule displayed an AUC(0-t) at 6 h in data set [4] of 5.1 µM·h. For the same molecule, the pIC50 in [5] is 8.52.
With `NC(=O)c1ccc(F)c(Cn2c(C(=O)O)c(-c3ccc[nH]c3=O)c3c4occc4c(F)cc32)c1`, the pEC50 with Hepatitis C virus is 7.82. Further, the area under the curve AUC(0-t) at 6 h in data set [4] amounted to 1.7 µM·h. The molecule further came in with a bioavailability in data set [15] of 1.5%. In addition, the pIC50 in data set [5] was 8.40. Moreover, the Stability result in the data set with Plasma is given as “Stable”.
As for `O=C(O)c1c(-c2ccc[nH]c2=O)c2c3occc3c(F)cc2n1Cc1cc2[nH]cnc2cc1Cl`, the pEC50 in the data set with Hepatitis C virus is 8.10. Moreover, the AUC(0-t) at 6 h in data set [4] is 1.2 µM·h. For the same molecule, the negative-log IC50 (pIC50) in [5] was 8.22.
Turning to `O=C([O-])c1c(-c2ccc[nH]c2=O)c2c3occc3c(F)cc2n1Cc1cc2[nH]cnc2cc1Cl.[Na+]`, the area under the curve (AUC) in the data set on Rattus norvegicus [16] was found to be 2.1 µM·h.
Take `Nc1n[nH]c2cc(F)c(Cn3c(C(=O)O)c(-c4ccc[nH]c4=O)c4c5occc5c(F)cc43)cc12`: the pEC50 in the data set on Hepatitis C virus is 8.52. Moreover, the AUC(0-t) at 6 h in [4] is 2.1 µM·h. Moreover, the pIC50 in [5] was 8.40.
For `Cn1nc(N)c2cc(Cn3c(C(=O)O)c(-c4ccc[nH]c4=O)c4c5occc5c(F)cc43)c(F)cc21`, the negative logarithm of the EC50 (pEC50) in the data set on Hepatitis C virus was 7.70. Besides, the area under the curve AUC(0-t) at 6 h in data set [4] was determined as 7.2 µM·h. Besides, the pIC50 in [5] is 8.22.
